Test results from ChEMBL document CHEMBL5154945, “Discovery and Optimization of Pyrrolopyrimidine Derivatives as Selective Disruptors of the Perinucleolar Compartment, a Marker of Tumor Progression toward Metastasis” (J Med Chem, 2022).

Columns and labels:
[1] = biological target: 5-hydroxytryptamine receptor 1A (Homo sapiens) (UniProt P08908); test: Binding affinity to 5-HT1A receptor (unknown origin) at 10000 nM by radioligand displacement assay relative to control
[2] = biological target: D(1B) dopamine receptor (Homo sapiens) (UniProt P21918); test: Binding affinity to D5 receptor (unknown origin) at 10000 nM by radioligand displacement assay relative to control
Chain of D(1B) dopamine receptor (Homo sapiens) (P21918 whole entry): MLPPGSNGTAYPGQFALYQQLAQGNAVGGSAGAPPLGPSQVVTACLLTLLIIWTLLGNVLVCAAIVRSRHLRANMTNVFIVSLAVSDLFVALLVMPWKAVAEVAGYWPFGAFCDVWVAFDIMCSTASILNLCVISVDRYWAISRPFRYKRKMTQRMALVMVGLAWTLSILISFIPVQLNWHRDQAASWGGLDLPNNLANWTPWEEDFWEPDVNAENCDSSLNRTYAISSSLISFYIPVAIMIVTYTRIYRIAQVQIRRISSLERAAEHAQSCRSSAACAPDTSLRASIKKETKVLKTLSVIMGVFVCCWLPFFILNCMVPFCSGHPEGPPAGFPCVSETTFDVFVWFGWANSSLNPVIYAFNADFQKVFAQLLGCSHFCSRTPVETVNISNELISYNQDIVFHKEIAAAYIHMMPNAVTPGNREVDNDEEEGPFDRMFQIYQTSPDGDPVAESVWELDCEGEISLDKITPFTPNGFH

[3] = Cmax in female BALB/c mouse at 25 mg/kg, ip at 30 min by L-MS/MS analysis; type: ADME, organism-based; parameters: dose 25 mg/kg, time 30 min, route ip; details: in vivo, 0.5 h
Method in brief: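 Fed female BALB/c mice, about 6–8 weeks old and 25–30 g, received a single IP dose of 5 or 25 mpk in NMP/PEG400/HP-β-CD aqueous vehicle (0.5 mg/mL for the 5 mpk dose). Three mice per time point were sampled up to 48 h by retro-orbital bleed under isoflurane into K2EDTA. Plasma was spun at 2000 g, 4 °C, frozen at -80 °C, and assayed by LC/MS/MS.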

[4] = tested on: A498; test: Anticancer activity against human A498 cells assessed as cell growth inhibition; type: functional, cell-based; details: dose 1-100 µM, DDE = dose-dependent effect
[5] = biological target: 5-hydroxytryptamine receptor 2C (Homo sapiens) (UniProt P28335); test: Binding affinity to 5-HT2C receptor (unknown origin) at 10000 nM by radioligand displacement assay relative to control
Chain of 5-hydroxytryptamine receptor 2C (Homo sapiens) (P28335 whole entry): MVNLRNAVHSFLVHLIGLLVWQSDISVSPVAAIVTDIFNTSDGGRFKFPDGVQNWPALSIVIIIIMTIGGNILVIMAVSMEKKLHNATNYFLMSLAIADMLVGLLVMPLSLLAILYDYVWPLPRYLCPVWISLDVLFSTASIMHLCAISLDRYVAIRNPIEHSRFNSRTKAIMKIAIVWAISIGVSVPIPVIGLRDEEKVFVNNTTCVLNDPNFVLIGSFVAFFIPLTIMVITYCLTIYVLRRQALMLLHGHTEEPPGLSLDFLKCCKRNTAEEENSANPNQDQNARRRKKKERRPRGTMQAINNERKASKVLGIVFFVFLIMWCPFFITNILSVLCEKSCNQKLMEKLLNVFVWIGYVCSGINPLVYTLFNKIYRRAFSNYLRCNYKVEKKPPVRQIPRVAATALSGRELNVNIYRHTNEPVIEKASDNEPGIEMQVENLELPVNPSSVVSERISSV

[6] = tested on: HCT-15; test: Anticancer activity against human HCT-15 cells assessed as cell growth inhibition; type: functional, cell-based; details: dose 1-100 µM, DDE = dose-dependent effect
[7] = biological target: Sodium-dependent serotonin transporter (Homo sapiens) (UniProt P31645); test: Binding affinity to SERT receptor (unknown origin) at 10000 nM by radioligand displacement assay relative to control
Chain of Sodium-dependent serotonin transporter (Homo sapiens) (P31645 whole entry, looked up): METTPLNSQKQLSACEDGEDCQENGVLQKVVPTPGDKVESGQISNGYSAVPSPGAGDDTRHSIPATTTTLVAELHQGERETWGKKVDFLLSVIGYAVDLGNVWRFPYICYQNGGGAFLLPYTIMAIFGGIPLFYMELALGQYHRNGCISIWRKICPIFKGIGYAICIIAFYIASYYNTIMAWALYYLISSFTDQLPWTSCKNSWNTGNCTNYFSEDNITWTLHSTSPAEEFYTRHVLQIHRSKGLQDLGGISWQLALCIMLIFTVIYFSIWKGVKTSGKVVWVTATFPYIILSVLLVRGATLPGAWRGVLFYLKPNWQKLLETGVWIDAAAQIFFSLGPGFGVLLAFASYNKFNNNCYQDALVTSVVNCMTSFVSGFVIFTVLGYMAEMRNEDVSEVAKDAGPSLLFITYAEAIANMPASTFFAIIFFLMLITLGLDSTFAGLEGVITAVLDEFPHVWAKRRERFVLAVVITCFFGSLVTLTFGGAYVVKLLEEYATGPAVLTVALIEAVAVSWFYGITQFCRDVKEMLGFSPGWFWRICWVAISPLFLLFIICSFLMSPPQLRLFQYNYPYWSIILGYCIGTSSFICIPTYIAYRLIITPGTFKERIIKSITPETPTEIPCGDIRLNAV

[8] = tested on: UACC-62; test: Anticancer activity against human UACC-62 cells assessed as cell growth inhibition; type: functional, cell-based; details: dose 1-100 µM, DDE = dose-dependent effect
[9] = tested on: MOLT-4; test: Anticancer activity against human MOLT-4 cells assessed as cell growth inhibition; type: functional, cell-based; details: dose 1-100 µM, DDE = dose-dependent effect
[10] = Cytotoxicity against human PC-3M cells expressing PTB/GFP fusion protein assessed as reduction in ATP level and measured after 24 to 48 hrs by ATPlite luminescence assay; type: toxicity, cell-based
[11] = biological target: Delta-type opioid receptor (Homo sapiens) (UniProt P41143); test: Binding affinity to DOR receptor (unknown origin) at 10000 nM by radioligand displacement assay relative to control
Chain of Delta-type opioid receptor (Homo sapiens) (P41143 whole entry): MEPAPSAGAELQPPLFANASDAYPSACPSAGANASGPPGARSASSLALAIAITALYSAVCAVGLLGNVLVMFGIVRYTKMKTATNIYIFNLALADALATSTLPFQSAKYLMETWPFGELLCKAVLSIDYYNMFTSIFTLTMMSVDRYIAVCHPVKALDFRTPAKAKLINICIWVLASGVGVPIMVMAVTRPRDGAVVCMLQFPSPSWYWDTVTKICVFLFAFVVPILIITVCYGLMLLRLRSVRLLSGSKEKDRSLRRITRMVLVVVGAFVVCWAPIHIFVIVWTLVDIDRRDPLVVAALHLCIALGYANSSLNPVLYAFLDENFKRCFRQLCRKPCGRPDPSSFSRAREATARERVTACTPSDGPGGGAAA

[12] = tested on: PC-3; test: Anticancer activity against human PC-3 cells assessed as cell growth inhibition; type: functional, cell-based; details: dose 1-100 µM, DDE = dose-dependent effect
[13] = biological target: D(3) dopamine receptor (Homo sapiens) (UniProt P35462); test: Binding affinity to D3 receptor (unknown origin) at 10000 nM by radioligand displacement assay relative to control
Chain of D(3) dopamine receptor (Homo sapiens) (P35462 whole entry): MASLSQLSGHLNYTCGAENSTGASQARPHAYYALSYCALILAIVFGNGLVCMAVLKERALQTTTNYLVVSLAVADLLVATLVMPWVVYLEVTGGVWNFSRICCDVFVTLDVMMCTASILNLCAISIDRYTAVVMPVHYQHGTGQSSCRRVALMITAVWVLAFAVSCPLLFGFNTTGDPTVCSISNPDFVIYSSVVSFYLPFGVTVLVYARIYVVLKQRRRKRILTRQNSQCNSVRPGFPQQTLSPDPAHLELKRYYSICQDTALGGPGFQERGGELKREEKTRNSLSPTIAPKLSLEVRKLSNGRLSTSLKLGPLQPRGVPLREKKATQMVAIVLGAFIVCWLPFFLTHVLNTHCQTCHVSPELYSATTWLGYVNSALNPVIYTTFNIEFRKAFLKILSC

Chain of 5-hydroxytryptamine receptor 1A (Homo sapiens) (P08908 whole entry): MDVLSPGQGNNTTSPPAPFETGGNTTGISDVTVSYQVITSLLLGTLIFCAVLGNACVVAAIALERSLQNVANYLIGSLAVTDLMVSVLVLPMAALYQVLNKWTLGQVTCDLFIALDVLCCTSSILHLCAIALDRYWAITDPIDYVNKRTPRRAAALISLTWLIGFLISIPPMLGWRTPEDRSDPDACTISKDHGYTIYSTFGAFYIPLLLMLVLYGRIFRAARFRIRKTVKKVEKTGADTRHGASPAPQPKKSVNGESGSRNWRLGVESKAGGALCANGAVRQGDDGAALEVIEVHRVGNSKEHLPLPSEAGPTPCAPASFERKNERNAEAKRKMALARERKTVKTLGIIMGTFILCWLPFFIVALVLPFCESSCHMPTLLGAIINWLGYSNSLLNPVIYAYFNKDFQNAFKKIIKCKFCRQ

SMILES: N=c1c2c(-c3ccccc3)c(-c3ccccc3)n(Cc3ccccc3)c2ncn1[C@H]1CC[C@H](O)CC1 [ML-246]
- Activity [1]: < 50%
- Activity [2]: < 50%
- Cmax [3]: 6.17 µM
- Activity [4]: Dde
- Activity [5]: < 50%
- Activity [6]: Dde
- Activity [7]: < 50%
- Activity [8]: Dde
- Activity [9]: Dde
- IC50 [10]: 7.65 µM
- Activity [11]: < 50%
- Activity [12]: Dde
- Activity [13]: < 50%
